The record followed here is ChEMBL document CHEMBL4819117, “Probing cytochrome P450 (CYP) bioactivation with chloromethylindoline bioprecursors derived from the duocarmycin family of compounds” (Bioorg Med Chem, 2021).

In data set [1] the test system is CHO. The data set can be described thus: Antiproliferative activity against chinese hamster CHO cells transfected with CYP1A1 assessed as inhibition of cell growth after 96 hrs by MTT assay. The format is functional, cell-based. Particulars: Cricetulus griseus. The gist of the method: (§1)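 Cells kept as monolayers at 37 °C in 5% CO2: EJ-138 and RT112 in RPMI 1640 with 10% FBS, sodium pyruvate and 2 mM L-glutamine; CHO and CHO-1A1 in DMEM. Compounds were taken from DMSO stocks into medium over 0.001–100 μM, with final DMSO ≤0.1%. Exposure lasted 96 h, then MTT read-out. IC50 values are mean ± SD of at least three independent assays.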

The subject of data set [2] is EJ. The data set is described as follows: Antiproliferative activity against human EJ138 cells deficit in CYPs assessed as inhibition of cell growth after 96 hrs by MTT assay. In kind it is functional, cell-based. The gist of the method:
as §1

Data set [3] concerns RT-112. The data set can be described thus: Antiproliferative activity against human RT112 cells proficient in CYP1A1 assessed as inhibition of cell growth after 96 hrs by MTT assay. The note with it: RT-112, 96 h. In kind it is functional, cell-based. Put shortly:
as §1

Data set [4] relates to CHO. The data set can be described thus: Antiproliferative activity against wild type chinese hamster CHO cells deficit in CYPs assessed as inhibition of cell growth after 96 hrs by MTT assay. The note with it: Cricetulus griseus. The format is functional, cell-based. The gist of the method: as §1
Data set [5] relates to EJ. The data set can be described thus: Antiproliferative activity against human EJ138 cells assessed as inhibition of cell growth preincubated for 1 hr with human CYP1B1 expressing bactosomes measured after 96 hrs by MTT assay. In kind it is functional, cell-based. Put shortly: (§2)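 Compound (50 μM) incubated 1 h at 37 °C with 20 pmol CYP bactosomes (CYP null, 1A1, 1A2, 1B1 or 3A4) in 2 mM NADPH, 1 mM MgCl₂, Tris-HCl pH 7.4. Metabolites were extracted with acetonitrile, centrifuged, and the supernatant dried and taken up in DMSO. EJ138 cells were exposed 96 h and growth read by MTT assay.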

The test system of data set [6] is EJ. The data set can be described thus: Potentiation factor, ratio of IC50 for antiproliferative activity against human EJ138 cells preincubated for 1 hr with CYP null bactosomes to IC50 for antiproliferative activity against human EJ138 cells preincubated for 1 hr with human CYP3A4 expressing bactosomes. The format is functional. The gist of the method: (§3)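 Potentiation factor = IC₅₀ in EJ138 given control (CYP null) bactosome extract ÷ IC₅₀ with the named CYP isoform extract. Extracts came from 1 h, 37 °C incubations of 50 μM compound with 20 pmol bactosomes plus 2 mM NADPH, 1 mM MgCl₂, Tris-HCl pH 7.4. Cells were exposed 96 h and read by MTT.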

Data set [7] addresses T1, Cytochrome P450 1A1 (Homo sapiens, UniProt P04798).
T1 sequence (P04798 whole entry): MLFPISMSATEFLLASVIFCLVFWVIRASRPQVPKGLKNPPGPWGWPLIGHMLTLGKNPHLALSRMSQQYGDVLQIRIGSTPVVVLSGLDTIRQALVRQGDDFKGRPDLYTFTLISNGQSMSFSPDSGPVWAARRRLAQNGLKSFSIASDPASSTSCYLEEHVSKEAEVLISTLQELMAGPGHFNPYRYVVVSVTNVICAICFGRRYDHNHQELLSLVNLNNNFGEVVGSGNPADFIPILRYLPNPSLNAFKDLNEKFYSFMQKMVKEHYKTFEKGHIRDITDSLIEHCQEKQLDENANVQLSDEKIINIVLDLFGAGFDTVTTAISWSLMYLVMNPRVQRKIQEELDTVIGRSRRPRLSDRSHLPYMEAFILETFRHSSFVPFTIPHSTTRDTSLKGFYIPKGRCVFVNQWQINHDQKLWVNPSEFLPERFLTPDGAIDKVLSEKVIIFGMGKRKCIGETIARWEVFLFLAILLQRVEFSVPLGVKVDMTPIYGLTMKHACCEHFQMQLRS
The data set can be described thus: Drug metabolism assessed as recombinant human CYP1A1-mediated metabolite M2 with m/z of 345.1 formation at 50 uM incubated for 1 hr in presence of reconstituted protein system by LC-MS analysis. The note with it: recombinant enzyme. The format is ADME. The gist of the method: (§4)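 Substrate at 50 μM with human recombinant CYP1A1 in a reconstituted system: NADPH cytochrome P450 reductase plus freshly prepared DLPC (240 μM) in 100 mM potassium phosphate, pH 7.4. Mixture pre-warmed 3 min at 37 °C, started with NADPH (final 1 mM), incubated 1 h and extracted into dichloromethane. Analysis by reverse-phase HPLC with photodiode array detection and ESI+ quadrupole MS.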

The subject of data set [8] is EJ. The data set is described as follows: Antiproliferative activity against human EJ138 cells assessed as inhibition of cell growth preincubated for 1 hr with CYP null bactosomes measured after 96 hrs by MTT assay. In kind it is functional, cell-based. Put shortly: as §2
Data set [9] has as its system EJ. The data set can be described thus: Potentiation factor, ratio of IC50 for antiproliferative activity against human EJ138 cells preincubated for 1 hr with CYP null bactosomes to IC50 for antiproliferative activity against human EJ138 cells preincubated for 1 hr with human CYP1A1 expressing bactosomes. The format is functional. Put shortly: as §3
Data set [10] relates to EJ. The data set is described as follows: Potentiation factor, ratio of IC50 for antiproliferative activity against human EJ138 cells preincubated for 1 hr with CYP null bactosomes to IC50 for antiproliferative activity against human EJ138 cells preincubated for 1 hr with human CYP1A2 expressing bactosomes. In kind it is functional. The gist of the method:
as §3

The subject of data set [11] is EJ. The data set is described as follows: Antiproliferative activity against human EJ138 cells assessed as inhibition of cell growth preincubated for 1 hr with human CYP3A4 expressing bactosomes measured after 96 hrs by MTT assay. The format is functional, cell-based. The gist of the method: as §2
Data set [12] has as its target T1, Cytochrome P450 1A1. The data set is described as follows: Drug metabolism assessed as recombinant human CYP1A1-mediated metabolite M4 with m/z of 391.1 formation at 50 uM incubated for 1 hr in presence of reconstituted protein system by LC-MS analysis. In kind it is ADME. The note with it: recombinant enzyme. Put shortly:
as §4

Data set [13] concerns the target T1, Cytochrome P450 1A1. The data set can be described thus: Drug metabolism assessed as recombinant human CYP1A1-mediated metabolite M1 with m/z of 375.1 formation at 50 uM incubated for 1 hr in presence of reconstituted protein system by LC-MS analysis. In kind it is ADME. Particulars: recombinant enzyme. The gist of the method:
as §4

For data set [14], the system named is EJ. The data set is described as follows: Antiproliferative activity against human EJ138 cells assessed as inhibition of cell growth preincubated for 1 hr with human CYP1A1 expressing bactosomes measured after 96 hrs by MTT assay. The format is functional, cell-based. Put shortly: as §2
Data set [15] deals with T1, Cytochrome P450 1A1. The data set can be described thus: Drug metabolism assessed as recombinant human CYP1A1-mediated metabolite M3 with m/z of 373.1 formation at 50 uM incubated for 1 hr in presence of reconstituted protein system by LC-MS analysis. The format is ADME. The note with it: recombinant enzyme. Put shortly:
as §4

Data set [16] relates to EJ. The data set is described as follows: Potentiation factor, ratio of IC50 for antiproliferative activity against human EJ138 cells preincubated for 1 hr with CYP null bactosomes to IC50 for antiproliferative activity against human EJ138 cells preincubated for 1 hr with human CYP1B1 expressing bactosomes. The format is functional. The gist of the method: as §3
Data set [17] has as its system EJ. The data set can be described thus: Antiproliferative activity against human EJ138 cells assessed as inhibition of cell growth preincubated for 1 hr with human CYP1A2 expressing bactosomes measured after 96 hrs by MTT assay. In kind it is functional, cell-based. The gist of the method: as §2
The target in data set [18] is T1, Cytochrome P450 1A1. The data set can be described thus: Drug metabolism assessed as recombinant human CYP1A1-mediated metabolite M1 with m/z of 327.1 formation at 50 uM incubated for 1 hr in presence of reconstituted protein system by LC-MS analysis. The format is ADME. Particulars: recombinant enzyme. Put shortly: as §4

With `CC(C)(C)OC(=O)N1CC(CCl)c2ccc(O)cc21` (stereo not given), the IC50 in data set [1] is 6.5 µM; in data set [2], 8.1 µM; in data set [3], 11.1 µM; in [4], 7.3 µM.
For `CC(C)(C)OC(=O)N1CC(CCl)c2ccccc21` (stereo not given) the same measures were above 25 µM, above 25 µM, above 25 µM and above 25 µM.
Take `COc1ccc2[nH]c(C(=O)N3CC(CCl)c4cc(F)ccc43)cc2c1` (stereo not given): the IC50 in data set [5] is 11.9 µM; in [1] it was 6.2 µM; in [8], 15.8 µM; in data set [2], 18.6 µM; in [3], 5.04 µM; in data set [11], 16.8 µM. For the same compound, the IC50 was found to be 3.1 µM in data set [14], 14.8 µM in data set [4] and 5.11 µM in data set [17]. Moreover, the “Ratio IC50” value in [6] stood at 0.9; in data set [9], 5.1; in data set [10] it was 3.1; in [16] it was 1.3. The Drug metabolism result in data set [7], in data set [12], in data set [13] and in [15] was “Metabolite_Detected” in each case.
In the case of `COc1ccc2[nH]c(C(=O)N3CC(CCl)c4ccc(O)cc43)cc2c1` (stereo not given), the IC50 in [1] worked out at 0.035 µM; in data set [2] it was 0.038 µM; in data set [3], 0.055 µM; in data set [4], 0.03 µM. In addition, the Drug metabolism entry in data set [18] is recorded as “Metabolite_Detected”.
